Screening data from PubChem.
This is a sample that favours compounds with a hit; in the whole collection about 4.5% have one here.
CHO parental Ca = counter-screen for OX1R antagonists: effect in parental CHO cells | parental CHO-K1, ATP-induced calcium, Fluo-8 fluorescence | inhibition, % at 5.6 µM | 0.63% of 330,000 active;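 active means inhibition above that plate's mean sample inhibition plus 3 SD, cut at about 26% in these data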;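 further: 0% = ATP-challenged DMSO wells and 100% = DMSO wells without ATP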
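Assay system: untransfected parental CHO cell line. Also added: ATP agonist challenge. Dosing: one dose, 5.6 µM nominal. Measured by: Fluo-8 fluorescence. Read-out: % inhibition. Benchmarks: ATP wells versus no-ATP DMSO wells. Repeats: no replicates.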
OX1R antag-1 = blocks the human orexin 1 receptor; OX1R-expressing cells, FRET antagonist read-out; inhibition, % at 6.6 µM; O43613; 1.8% of 330,000 active; AID 485270; in the data active means inhibition mostly above about 38%, no sharp cut-off; inactive means mostly below about 40%;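 further: 0% = agonist challenge alone and 100% = reference antagonist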
Target sequence (O43613 whole entry, looked up): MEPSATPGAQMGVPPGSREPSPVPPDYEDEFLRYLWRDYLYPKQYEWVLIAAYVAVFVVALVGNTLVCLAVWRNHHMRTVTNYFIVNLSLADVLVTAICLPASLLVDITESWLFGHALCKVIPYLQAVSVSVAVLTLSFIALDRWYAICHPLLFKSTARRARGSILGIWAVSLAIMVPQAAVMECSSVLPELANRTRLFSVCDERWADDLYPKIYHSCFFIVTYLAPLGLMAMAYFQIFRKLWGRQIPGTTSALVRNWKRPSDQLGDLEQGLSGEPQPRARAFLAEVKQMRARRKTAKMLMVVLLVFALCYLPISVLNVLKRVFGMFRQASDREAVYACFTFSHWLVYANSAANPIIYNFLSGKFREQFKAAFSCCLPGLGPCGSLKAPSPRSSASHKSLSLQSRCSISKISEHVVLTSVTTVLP
TAAR1 agonist = agonists of human TAAR1; CHO RD-HGA16 TAAR1, Fluo-8 calcium fluorescence; vehicle wells 0%, saturating PEA agonist 100%; activation, % at 3 µM; 0.99% of 360,000 active; AID 624467;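 active means activation above the mean activation of all test compounds in the run plus 3 SD, cut at about 38% in these data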
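Signal – calcium-sensitive Fluo-8 signal, excitation 470-495, emission 515-575 nm · System – RD-HGA16 (CHO) cells co-expressing Gα16 and hTAAR1 · Incubation – 17-24 h seeding, 75 min 37 °C dye, 30 min RT · Compound dosing – 3 µM single concentration · Repeats – no replicates (n 1)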
TAAR1 antagonist = antagonists of human TAAR1 | inhibition, % at 3 µM | CHO RD-HGA16 TAAR1, Fluo-8 calcium fluorescence, antagonist | 1.5% of 360,000 active;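 active means inhibition above a per-plate cutoff, the mean inhibition of test compounds on that plate plus 3 SD, cut at about 49% in these data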;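 further: 0% = DMSO plus EC80 beta-PEA response and 100% = DMSO alone without agonist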
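Material: CHO RD-HGA16 cells bearing hTAAR1; compound dosing: one-point dosing, 3 µM nominal final; schedule: dye loading 75 min at 37 °C, then 30 min room temperature; measured by: calcium fluorescence with Fluo-8; control set: vehicle and agonist controls; replication: n of 1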
OX1R antag-2 = antagonists of human orexin 1 receptor. CHO/OX1R cells, Fluo-8 calcium fluorescence, orexin A. AID 434989. O43613. inhibition, % at 5 µM. 0.43% of 330,000 active;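 active means inhibition above its plate's threshold, mean inhibition of all tested compounds on the plate plus 3 SD, cut at about 37% in these data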;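 further: 0% = orexin A challenge wells and 100% = SB-334867-A antagonist wells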
GPR7 antag = blocks human GPR7 receptor signaling; P48145; GPR7-expressing cells, fluorescence antagonist assay; inhibition, % at 4.4 µM; 1.1% of 290,000 active; AID 1861; in the data active means inhibition above about 16%, passing the limit was not always enough;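 further: cells stimulated with the agonist NPW; 0% = agonist with vehicle and 100% = vehicle without agonist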
Target sequence (P48145 whole entry, looked up): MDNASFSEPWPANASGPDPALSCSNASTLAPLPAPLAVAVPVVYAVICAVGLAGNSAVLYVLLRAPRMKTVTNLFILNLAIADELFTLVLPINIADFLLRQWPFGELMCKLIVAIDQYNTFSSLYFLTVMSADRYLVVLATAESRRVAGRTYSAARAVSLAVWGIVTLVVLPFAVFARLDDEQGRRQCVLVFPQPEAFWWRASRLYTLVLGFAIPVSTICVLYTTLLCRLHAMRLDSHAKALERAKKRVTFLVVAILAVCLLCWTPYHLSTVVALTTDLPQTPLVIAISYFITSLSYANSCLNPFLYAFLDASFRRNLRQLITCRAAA
TAAR1 ag confirm = confirmation of human TAAR1 agonists; shares compounds with TAAR1 agonist; CHO RD-HGA16 TAAR1, Fluo-8 calcium fluorescence; scaled: DMSO 0%, maximal phenethylamine 100%; activation, % at 3 µM; 82% of 2,400 active;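 active means activation above a cutoff set at the run's mean compound activation plus 3 SD, cut at about 39% in these data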
Ga16 nonsel ag = nonselective agonist in parental cells, TAAR1 agonist counter-screen; shares compounds with TAAR1 agonist; CHO-Ga16 parental, Fluo-8 calcium fluorescence; normalized to maximal ATP response, DMSO zero; activation, % at 3 µM; 50% of 2,400 active;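 active means activation above the run cutoff, the mean activation over all tested wells plus 3 SD, cut at about 12% in these data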;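 further: 0% = DMSO wells and 100% = maximal ATP response on the peak over basal ratio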
TAAR1 desens = counter-screen for human TAAR1 agonists: agonists that desensitize TAAR1; shares compounds with TAAR1 agonist; CHO RD-HGA16 hTAAR1, Fluo-8 calcium, beta-PEA response inhibition; 46% of 2,400 active; inhibition, % at 3 µM;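 active means inhibition above the run cutoff, the mean inhibition of all test compounds plus 3 SD, cut at about 49% in these data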;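 further: beta-PEA stimulus applied at its EC80; loss of beta-PEA calcium signal after compound pretreatment read as receptor desensitization; 0% = DMSO with beta-PEA at EC80 and 100% = DMSO alone without agonist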
Ga16 antag count = nonselective Ga16 antagonism, counter-screen; inhibition, % at 3 µM; shares compounds with TAAR1 agonist; AID 651952; 39% of 2,400 active; CHO-Ga16 ATP-induced calcium, Fluo-8 fluorescence;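 active means inhibition above the plate's mean compound inhibition plus 3 SD, computed per plate, cut at about 22% in these data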;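 further: 0% = EC80 ATP with DMSO and 100% = DMSO wells without ATP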
* hit, by the source's call; . = no result given.

SMILES | CHO parental Ca | OX1R antag-1 | TAAR1 agonist | TAAR1 antagonist | OX1R antag-2 | GPR7 antag | TAAR1 ag confirm | Ga16 nonsel ag | TAAR1 desens | Ga16 antag count
CCOC(=O)[C@]12CCC=C1N(Cc1ccco1)C(=O)[C@H](CC(=O)NCCc1ccccc1OC)C2 | . | . | 62.2* | 0.2 | . | . | 69.0* | -1.1 | 43.2 | 10.7
COc1cc(-c2cc(C(=O)N(C)Cc3ccccc3)c3ccccc3n2)cc(OC)c1OC | -25.4 | -25.9 | 4.7 | 46.8 | -36.0 | -8.7 | . | . | . | .
Cc1cc(N/N=C/c2cccc(F)c2)nc(NCc2ccccc2)n1 | -16.4 | 11.3 | 59.6* | 28.1 | -28.2 | -6.1 | 55.1* | 5.3 | 44.7 | 15.5
O=C(Cn1cnc([N+](=O)[O-])n1)N/N=C/c1ccccc1O | -11.4 | 48.6 | 52.9* | 3.8 | -7.9 | 6.6 | 68.6* | 4.9 | 24.2 | -0.8
C[C@@H]1CN([C@@H](C)CO)C(=O)CCCn2cc(nn2)CO[C@H]1CN(C)S(=O)(=O)c1ccc2c(c1)OCCCO2 | . | . | 4.0 | -21.9 | . | . | . | . | . | .
Cc1cccc(Nc2cc(C)c3c(O)cccc3n2)c1C | 7.0 | 19.1 | 94.2* | 81.9* | -23.1 | 9.3 | 95.7* | 21.6* | 91.6* | 17.4
O=C(c1cc(-c2ccncc2)nc2ccccc12)N1CCN(c2ncccn2)CC1 | -15.3 | 12.7 | 15.7 | 39.4 | -22.2 | . | . | . | . | .
COc1cc(C(c2sc3nc(C)nn3c2O)N2CCc3ccccc3C2)cc(OC)c1OC (stereo not drawn) | -7.5 | 0.2 | 45.4* | -42.7 | -18.4 | -11.1 | 45.2* | 0.5 | 12.6 | 11.3
CC(=O)Nc1ccc(S(=O)(=O)NNC(=O)c2ccc([N+](=O)[O-])cc2)cc1 | -8.7 | 18.6 | -0.9 | -5.5 | -15.4 | -8.7 | . | . | . | .
COC(=O)c1ccc(/C=N/NC(=O)c2ccccc2Cl)cc1 | -12.6 | 7.7 | 0.5 | 14.1 | 2.7 | 0.8 | . | . | . | .
O=[N+]([O-])c1cccc(-c2nc(-c3ccccc3)no2)c1 | -0.3 | 11.6 | 18.3 | -4.5 | -16.6 | -8.0 | . | . | . | .
CCCCNC(=O)C1CCCN1S(=O)(=O)c1cccc2nsnc12 (stereo not drawn) | -7.2 | 29.1 | 6.1 | -2.6 | -4.5 | 1.8 | . | . | . | .
CC1(C)OC(=O)C2=C(CC(CCc3ccccc3)OC2CCc2ccccc2)O1 (stereo not drawn) | . | . | 0.4 | 12.2 | . | . | . | . | . | .
CN(C)CCNC(=O)c1ccc2nc([C@@H]3O[C@H](CO)[C@H](O)[C@H](O)[C@H]3O)[nH]c2c1 | . | . | 4.1 | -15.0 | . | . | . | . | . | .
COc1ccc2c(c1OC)C(=O)N(c1cccc(C)c1)C2 | -17.0 | 18.6 | 2.7 | 2.4 | -8.0 | -6.6 | . | . | . | .
CCOC(=O)[C@]12CCC=C1N(Cc1ccc3c(c1)OCO3)C(=O)[C@H](CC(=O)NCc1cccs1)C2 | . | . | -0.6 | -33.1 | . | . | . | . | . | .
COc1cccc(C(c2sc3ncnn3c2O)N2CCc3ccccc3C2)c1 (stereo not drawn) | -15.5 | 12.4 | 73.0* | -22.0 | -25.8 | 0.0 | 81.8* | 2.3 | 46.4 | 11.0
O=S(=O)(Nc1ccc(C(O)(C(F)(F)F)C(F)(F)F)cc1)c1cccc2ccccc12 | . | . | 4.5 | 25.7 | . | . | . | . | . | .
Cc1ccc(-c2nc(CS(=O)(=O)CC(=O)N3CCc4ccccc4C3)c(C)o2)cc1 | -29.0 | 6.3 | 66.2* | 30.2 | -19.3 | -10.1 | 82.3* | 2.2 | 64.5* | 14.6
COc1ccc2nc(NC3=NC(C(=O)Nc4ccc(C)cc4)CC(=O)N3)nc(C)c2c1 (stereo not drawn) | -7.5 | -4.8 | . | . | -6.4 | -16.0 | . | . | . | .
COC(=O)c1cc2c(c3c4ccccc4n(S(=O)(=O)c4ccc(OC)cc4)c13)C(=O)N(Cc1ccc(C(F)(F)F)cc1)C2 | . | . | -0.6 | -18.2 | . | . | . | . | . | .
O=C(Cn1cnc2ccccc2c1=O)N1CCN(c2ccccc2)CC1 | -11.1 | 21.3 | 9.1 | -1.9 | -35.5 | -10.2 | . | . | . | .
Cc1cccc2cc3c(N)c(C(=O)Nc4ccc(N5CCOCC5)cc4)sc3nc12 | -0.1 | 14.6 | 5.4 | 7.9 | 9.8 | -10.1 | . | . | . | .
OC(c1ccccc1)(c1ccccc1)C1CCN(CCCOc2cccc(Cl)c2)CC1 | . | . | 39.5* | 50.0* | . | . | 42.3* | 26.7* | 47.9 | 49.5*
Cc1noc(NS(=O)(=O)c2ccc(NC(=O)c3cc(F)c(F)c(F)c3F)cc2)c1C | . | . | 0.6 | -0.9 | . | . | . | . | . | .
SMILES | CHO parental Ca | OX1R antag-1 | TAAR1 agonist | TAAR1 antagonist | OX1R antag-2 | GPR7 antag | TAAR1 ag confirm | Ga16 nonsel ag | TAAR1 desens | Ga16 antag count
CCc1cccc(NC(=O)CCc2nc(-c3cccs3)no2)c1 | 6.1 | 22.5 | 2.9 | -2.3 | -14.0 | -1.4 | . | . | . | .
O=C(CCc1ccccc1)NNC(=S)NC(=O)c1ccccc1 | -1.8 | -3.0 | 87.7* | 17.2 | -1.7 | -3.0 | 74.8* | 55.5* | 34.0 | 25.0*
CCCCOc1ccc(CSC(=N)N)cc1Cl | 0.5 | -4.6 | 100.5* | 0.7 | -30.9 | -0.4 | 108.5* | 55.4* | 60.7* | 27.4*
O=C(COC(=O)/C=C/c1ccccc1Cl)NC1CCCCCC1 | -8.9 | 5.3 | 49.2* | 52.8* | -10.6 | -9.7 | 23.9 | 5.1 | 33.2 | 11.0
FC(F)(F)c1ccccc1NC(=S)N1CCc2ccccc2C1 | 6.1 | 7.2 | 80.1* | 42.7 | -14.4 | -1.8 | 96.1* | 18.0* | 45.2 | 11.4
NC(N)=N/N=C/c1ccc(OCc2ccccc2Cl)cc1 | 14.7 | 8.1 | 49.8* | -10.8 | 13.1 | 1.3 | 86.7* | 54.6* | 70.5* | 60.6*
CCN1C(=O)N(C(C)=O)[C@H]2C[C@H](C(=O)N3CCCC3)[C@H](C)[C@H](c3ccccc3)C[C@H]21 | . | . | 2.4 | -25.9 | . | . | . | . | . | .
O=c1ccc2[n+]([O-])c3ccc(O)cc3oc-2c1 | . | . | 57.8* | 7.8 | . | -6.2 | 31.8 | 41.7* | 26.1 | 42.3*
NC(N)=N/N=C/c1ccccc1 | 2.5 | 9.2 | 63.5* | 88.6* | -3.1 | -7.7 | 91.5* | 4.7 | 93.5* | 7.0
O=C(Nc1cccnc1)c1ccc(Cl)c(Cl)c1 | -5.1 | -9.2 | 47.4* | 10.2 | 2.5 | -13.8 | 40.8* | 41.7* | 15.0 | 11.6
CC(C)CN1C(=O)CSCC1(C)C(=O)NC(C)C (stereo not drawn) | . | . | 2.6 | -12.1 | . | . | . | . | . | .
O=c1cc(N2CCc3ccccc3C2)[nH]c(=O)n1-c1ccccc1Cl | -10.5 | -5.8 | 78.7* | 26.7 | -20.8 | -5.6 | 61.9* | 3.6 | 2.3 | 12.3
Cc1cc(C(c2ccc(O)cc2)c2cc(C)c(O)cc2C)c(C)cc1O | 18.8 | 5.2 | 113.0* | 85.0* | 29.2 | 58.1* | 131.0* | 77.5* | 78.1* | 41.2*
